Source: ChEMBL document CHEMBL1154590, “Synthesis and evaluation of dimeric 1,2,3,4-tetrahydro-naphthalenylamine and indan-1-ylamine derivatives with mast cell-stabilising and anti-allergic activity” (2010)
Active and inactive are the calls of the source. The rule behind the calls is not given here.

What was measured:
[1] = system: Mast cell; experiment: Inhibition of A23187-induced histamine release in Wistar rat peritoneal mast cells; assay type: functional
In short: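 Rat peritoneal mast cells from female Wistar rats, in mast cell medium (MCM) buffer. Histamine release was elicited with A23187 at 1 µg ml-1. IC50 determined.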

[2] = system: Mast cell; experiment: Inhibition of vancomycin-induced histamine release in Wistar rat peritoneal mast cells; assay type: functional
In short: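 Peritoneal mast cells from female Wistar rats, in Tyrodes buffer, challenged with vancomycin at 2.52 mg mL-1 to induce degranulation. IC50 determined.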

[3] = system: Mast cell; experiment: Inhibition of concanavalin A-induced histamine release in Wistar rat peritoneal mast cells; assay type: functional
In short: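 Female Wistar rat peritoneal mast cells, in mast cell medium (MCM) buffer. Concanavalin A at 20 µg ml-1 served as the degranulating stimulus. IC50 determined.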

[4] = system: Mast cell; experiment: Inhibition of 48/80-induced histamine release in Wistar rat peritoneal mast cells after 5 mins; assay type: functional
[5] = system: Mast cell; experiment: Inhibition of anti-IgE-induced histamine release in Brown Norway rat peritoneal mast cells at 10^-5 M
[6] = system: Mast cell; experiment: Inhibition of 48/80-induced histamine release in Wistar rat peritoneal mast cells at 2 x 10^-5 M after 5 mins
[7] = system: Rattus norvegicus; experiment: Antiallergic activity in Wistar rat assessed as inhibition of ovalbumin-induced passive cutaneous anaphylaxis reaction at 3 mg/kg, iv treated after 48 hrs of ovalbumin challenge measured after 30 mins; assay type: functional
In short: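 Female Wistar rats were sensitised by intradermal antiserum (0.1 mL per site) against ovalbumin, raised in rats given ovalbumin with heat-killed Bordetella pertussis. Sites were excised at 30 min, digested in KOH overnight at 37 °C and extracted with H3PO4/acetone. Absorbance read at 620 nm; % inhibition reported.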

[8] = system: Mast cell; experiment: Inhibition of 48/80-induced histamine release in Wistar rat peritoneal mast cells at 2 x 10^-5 M after 5 mins; assay type: functional
[9] = system: Mast cell; experiment: Inhibition of anti-IgE-induced histamine release in Brown Norway rat peritoneal mast cells at 2 x 10^-5 M

Compound	inhibition at 20 µM [6] [%]	inhibition in vivo at 3 mg/kg [7] [%]	also measured
CN(C1CCCc2ccccc21)C1CC(=O)c2ccccc21 (stereo unspecified)	93	13	IC50 [1]: 2 µM; IC50 [2]: 4.7 µM; IC50 [3]: 0.7 µM; IC50 [4]: 1.5 µM; inhibition at 10 µM [5]: 68%
O=C1CC(N(Cc2ccccc2)C2CCc3ccccc3C2)c2ccccc21 (stereo unspecified)	67	79	–
COc1cc(CN(C2CCc3ccccc3C2)C2CC(=O)c3ccccc32)cc(OC)c1OC (stereo unspecified)	–	70	inhibition at 20 µM [8]: 40%
C=CCN(C1CCCc2ccccc21)C1CC(=O)c2ccccc21 (stereo unspecified)	92	72	–
CC(=O)N(C1CCCc2ccccc21)C1CC(=O)c2ccccc21 (stereo unspecified)	–	–	inhibition [8]: inactive
O=C(O)c1cc(=O)c2c(OCC(O)COc3cccc4oc(C(=O)O)cc(=O)c34)cccc2o1 [CROMOLYN SODIUM]	10	99	–
COc1ccc2c(c1)C(N(C)C1CCCc3ccccc31)CC2=O (stereo unspecified)	–	62	inhibition at 20 µM [8]: 55%
COc1cccc2c1C(=O)CC2N(C)C1CCCc2ccccc21 (stereo unspecified)	–	–	inhibition at 20 µM [8]: 48%
Cc1ccc(CN(C2CCc3ccccc3C2)C2CC(=O)c3ccccc32)cc1 (stereo unspecified)	68	73	–
COc1ccc2c(c1)C(N(C)C1CC(=O)c3ccccc31)CCC2 (stereo unspecified)	100	–	–
CN(C1CCc2ccccc21)C1CCC(=O)c2ccccc21 (stereo unspecified)	14	–	inhibition [7]: inactive
C=CCN(C1CCc2ccccc2C1)C1CC(=O)c2ccccc21 (stereo unspecified)	59	82	–
CN(C1CCCc2ccccc21)C1CCCc2ccccc21 (stereo unspecified)	–	–	inhibition [8]: inactive
CN(C1CCC(=O)c2ccccc21)C1CC(=O)c2ccccc21 (stereo unspecified)	61	–	–
CN(C1CCOc2ccccc21)C1CC(=O)c2ccccc21 (stereo unspecified)	100	–	–
CN(C1CCc2ccccc2C1)C1CC(=O)c2ccccc21 (stereo unspecified)	76	98	inhibition at 20 µM [9]: 95%
CN(C1CCCc2ccccc21)C1CCC(=O)c2ccccc21 (stereo unspecified)	99	29	IC50 [1]: 38 µM; IC50 [3]: 2.4 µM
